{
  "source": "paper PMC6310869",
  "about": "(CPT: Pharmacometrics & Systems Pharmacology, 2018)",
  "key": {"CYP2D6 [1]": {"target": "T1, CYP2D6 (Homo sapiens, UniProt P10635)", "T1 sequence (P10635 whole entry)": "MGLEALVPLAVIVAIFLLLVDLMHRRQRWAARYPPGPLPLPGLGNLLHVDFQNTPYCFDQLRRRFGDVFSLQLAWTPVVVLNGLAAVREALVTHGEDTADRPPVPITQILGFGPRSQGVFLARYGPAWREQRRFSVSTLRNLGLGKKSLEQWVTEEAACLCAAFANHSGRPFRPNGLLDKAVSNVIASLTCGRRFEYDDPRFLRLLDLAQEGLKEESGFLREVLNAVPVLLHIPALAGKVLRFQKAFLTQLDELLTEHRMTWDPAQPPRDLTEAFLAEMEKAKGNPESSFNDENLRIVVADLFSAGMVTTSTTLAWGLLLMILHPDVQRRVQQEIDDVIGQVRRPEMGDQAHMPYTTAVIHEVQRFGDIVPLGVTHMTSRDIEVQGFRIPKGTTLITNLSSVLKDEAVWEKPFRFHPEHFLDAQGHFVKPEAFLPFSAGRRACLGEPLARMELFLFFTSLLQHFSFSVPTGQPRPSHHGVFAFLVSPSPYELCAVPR", "conditions": "ref Simcyp; cited from earlier work"}, "CYP3A4 mRNA": {"system": "CYP3A4 mRNA", "assay": "Induction in primary cultures of cryopreserved human hepatocytes", "format": "cell-based", "conditions": "1 μM, once daily for 3 days, 3 donors", "in_short": "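Primary cultures of cryopreserved human hepatocytes, 3 white donors as independent evaluations. Dosed once daily for 3 days with test compound (1, 2.5, 10 μM), vehicle, 25 μM flumazenil (negative control) or 20 μM rifampicin (positive control). Cells lysed and total RNA harvested; CYP3A4 mRNA quantified by RT-PCR.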"}, "CYP2B6": {"target": "T2, CYP2B6 (Homo sapiens, UniProt P20813)", "T2 sequence (P20813 1-491)": "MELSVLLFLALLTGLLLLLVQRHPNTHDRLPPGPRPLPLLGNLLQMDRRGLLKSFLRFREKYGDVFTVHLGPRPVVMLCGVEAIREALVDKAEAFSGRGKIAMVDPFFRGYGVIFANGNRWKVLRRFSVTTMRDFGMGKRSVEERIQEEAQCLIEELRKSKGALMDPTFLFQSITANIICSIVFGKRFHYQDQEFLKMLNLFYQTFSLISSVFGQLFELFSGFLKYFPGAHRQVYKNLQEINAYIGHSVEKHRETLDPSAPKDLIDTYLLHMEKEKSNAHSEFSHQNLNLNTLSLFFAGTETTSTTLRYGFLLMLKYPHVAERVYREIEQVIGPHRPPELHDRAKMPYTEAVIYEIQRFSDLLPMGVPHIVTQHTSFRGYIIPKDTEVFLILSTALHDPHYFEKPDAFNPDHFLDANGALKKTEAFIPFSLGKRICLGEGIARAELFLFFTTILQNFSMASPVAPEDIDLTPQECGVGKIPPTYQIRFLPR", "format": "in vitro ADME", "conditions": "pooled human liver microsomes, probe efavirenz (8-hydroxylation)"}, "[2]": {"assay": "Plasma protein binding in fresh human plasma by ultrafiltration", "format": "in vitro ADME", "in_short": "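Fresh human plasma spiked with test compound at 5, 10 and 75 μg/mL and incubated 0.5 hours at 37°C. Ultrafiltration followed by LC-MS/MS of both the ultrafiltrate and the originally spiked plasma.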"}, "[3]": {"assay": "logP by shaking octanol/water, HPLC quantification", "format": "physicochemical", "in_short": "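Shake-flask method: octanol-saturated water holding test compound (~26 mg/mL) was shaken with an equal volume of water-saturated octanol for 1 hour at 23°C. Compound quantified by HPLC in each separated phase.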"}, "CYP3A4/5 [4]": {"system": "CYP3A4/5", "format": "in vitro ADME", "conditions": "human, pooled human liver microsomes, probe midazolam (1'-hydroxylation)"}, "CYP3A4/5 [5]": {"system": "CYP3A4/5", "assay": "Direct inhibition", "format": "in vitro ADME", "conditions": "human, pooled human liver microsomes, probe midazolam (1'-hydroxylation)"}, "[6]": {"assay": "Clinical pharmacokinetics, phase I study in patients with solid tumors", "format": "in vivo", "conditions": "human, plasma, iv"}, "CYP2D6 [7]": {"target": "T1, CYP2D6", "assay": "In vitro time-dependent inhibition of CYP2D6", "format": "in vitro ADME", "conditions": "in vitro data"}, "[8]": {"conditions": "patients; cited from earlier work"}, "CYP2D6 [9]": {"target": "T1, CYP2D6", "assay": "Direct inhibition", "format": "in vitro ADME"}, "human hepatocytes": {"system": "human hepatocytes", "assay": "Cell integrity of hepatocyte cultures", "format": "cell-based", "conditions": "for Lactate dehydrogenase release: 3 days", "in_short": "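Cryopreserved primary human hepatocytes from 3 white donors, dosed once daily for 3 days with test compound (1, 2.5, 10 μM), vehicle, 25 μM flumazenil (negative control) or 20 μM rifampicin (positive control). Cell integrity judged by lactate dehydrogenase release into the culture medium and by microscopic review of morphology and confluency.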"}, "CYP3A": {"system": "CYP3A", "conditions": "cited from earlier work"}, "CYP3A4": {"system": "CYP3A4", "conditions": "ref Simcyp; cited from earlier work"}},
  "note": "“Also recorded” adds a separate entry of the source.",
  "data": [
    {"compound": "COc1ccc2c(c1)[C@]13CCCC[C@@H]1[C@H](C2)N(C)CC3", "note": "[Dextromethorphan]", "values": [
      {"measurement": "fmCYP (fraction of substrate metabolized by CYP)", "setting": "CYP2D6 [1]", "value": 0.72}
    ]},
    {"compound": "Cn1c(COP(=O)(NCCBr)NCCBr)cnc1[N+](=O)[O-]", "note": "[Evofosfamide, [1‐methyl‐2‐nitro‐1H‐imidazole‐5‐yl] methyl N, N’‐bis [2‐bromoethyl] diamidophosphate]", "values": [
      {"measurement": "Effect on CYP3A4 mRNA", "setting": "CYP3A4 mRNA", "value": "no increase; also recorded: No induction"},
      {"measurement": "KI (inactivation)", "setting": "CYP2B6", "value": 3200, "unit": "µM"},
      {"measurement": "kinact", "setting": "CYP2B6", "value": 0.000533, "unit": "s⁻¹"},
      {"measurement": "fraction unbound at 0.5 h", "setting": "[2]", "value": 0.455},
      {"measurement": "logP at 1 hour", "setting": "[3]", "value": 0.92},
      {"measurement": "KI (inactivation)", "setting": "CYP3A4/5 [4]", "value": 370, "unit": "µM"},
      {"measurement": "kinact", "setting": "CYP3A4/5 [4]", "value": 0.000417, "unit": "s⁻¹"},
      {"measurement": "Ki at 5 min", "setting": "CYP3A4/5 [5]", "value": 141, "unit": "µM"},
      {"measurement": "Vd", "setting": "[6]", "value": 0.43, "unit": "L/kg"},
      {"measurement": "clearance", "setting": "[6]", "value": 1060, "unit": "mL/min"},
      {"measurement": "Time-dependent inhibition of CYP2D6", "setting": "CYP2D6 [7]", "value": "not time‐dependent"},
      {"measurement": "Elimination half-life", "setting": "[8]", "value": 48.6, "unit": "min"},
      {"measurement": "Ki", "setting": "CYP2D6 [9]", "value": 85.3, "unit": "µM"},
      {"measurement": "Microscopic evaluation of toxicity", "setting": "human hepatocytes; 1 μM, day 3, some signs of toxicity in third preparation", "value": "no signs of toxicity in two of the three donor cells"},
      {"measurement": "Lactate dehydrogenase release", "setting": "human hepatocytes; 10 μM, versus control incubations", "value": "higher"},
      {"measurement": "Lactate dehydrogenase release", "setting": "human hepatocytes; 1 and 2.5 μM", "value": "comparable to control incubations"},
      {"measurement": "Microscopic evaluation of toxicity", "setting": "human hepatocytes; 2.5 and 10 μM", "value": "Toxicity was observed in all donor cells"}
    ]},
    {"compound": "Cc1ncc2n1-c1ccc(Cl)cc1C(c1ccccc1F)=NC2", "note": "[Midazolam]", "values": [
      {"measurement": "Fraction escaping gut metabolism in the absence of inhibitor (fG)", "setting": "CYP3A", "value": 0.57},
      {"measurement": "fmCYP (fraction of substrate metabolized by CYP)", "setting": "CYP3A4", "value": 0.96}
    ]}
  ]
}
